Screening results deposited in PubChem BioAssay by several laboratories.
Ecoli tolC: E. coli tolC mutant growth inhibition; E. coli BW25113 tolC mutant growth, OD615; growth inhibition, % at 10 µM (by protocol); actives 2.2% (n = 65,000); AID 573;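 active = growth inhibition at or above a cutoff equal to the mean over every tested compound plus 3 SD, cut at about 60% in these data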;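 also: growth measured after 20 h incubation at 37 °C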
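signal = optical density read at 615 nm | test system = E. coli ΔtolC::kan strain BW25113 | timing = 20 h compound exposure of bacteria at 37 °C | buffer or medium = LB medium plus 50 µg/mL kanamycin | compound dosing = 10 µM final, single dose | evaluation = % inhibition of E. coli growth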
PostGolgi ctrl: yeast control strain growth, post-Golgi counter-screen. efflux-deficient yeast background strain, growth absorbance A615, 16 h. inhibition, % at 10 µM. actives 5% (n = 98,000). AID 738
E coli WT exp: E. coli BW25113 growth inhibition, expanded screen. OD600 absorbance. AID 710. actives 0.15% (n = 98,000). growth inhibition, % at 100 µM;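 active = growth inhibition above about 50% at one test dose, limit read from the data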;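 also: growth measured after 20 h incubation at 37 °C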
PostGolgi yeast: growth inhibition of a yeast mutant, post-Golgi transport screen | post-Golgi transport phenotypic cell assay | inhibition, % at 10 µM | actives 0.9% (n = 98,000);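 also: yeast cells grown in 1536-well plates; yeast grown about 18 h at 30C before absorbance read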
Cav32 inh: inhibitors of human Cav3.2 T-type calcium channel; O95180; Cav3.2-expressing cells, Fluo-4 calcium fluorescence FDSS; hits give low values; B-score at 10 µM; actives 4% (n = 100,000); AID 449739;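 active = single-dose well whose peak fluorescence ratio is a statistical outlier from its plate by either plate-standardised score or position-corrected B-score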
Target sequence (O95180 whole entry, looked up): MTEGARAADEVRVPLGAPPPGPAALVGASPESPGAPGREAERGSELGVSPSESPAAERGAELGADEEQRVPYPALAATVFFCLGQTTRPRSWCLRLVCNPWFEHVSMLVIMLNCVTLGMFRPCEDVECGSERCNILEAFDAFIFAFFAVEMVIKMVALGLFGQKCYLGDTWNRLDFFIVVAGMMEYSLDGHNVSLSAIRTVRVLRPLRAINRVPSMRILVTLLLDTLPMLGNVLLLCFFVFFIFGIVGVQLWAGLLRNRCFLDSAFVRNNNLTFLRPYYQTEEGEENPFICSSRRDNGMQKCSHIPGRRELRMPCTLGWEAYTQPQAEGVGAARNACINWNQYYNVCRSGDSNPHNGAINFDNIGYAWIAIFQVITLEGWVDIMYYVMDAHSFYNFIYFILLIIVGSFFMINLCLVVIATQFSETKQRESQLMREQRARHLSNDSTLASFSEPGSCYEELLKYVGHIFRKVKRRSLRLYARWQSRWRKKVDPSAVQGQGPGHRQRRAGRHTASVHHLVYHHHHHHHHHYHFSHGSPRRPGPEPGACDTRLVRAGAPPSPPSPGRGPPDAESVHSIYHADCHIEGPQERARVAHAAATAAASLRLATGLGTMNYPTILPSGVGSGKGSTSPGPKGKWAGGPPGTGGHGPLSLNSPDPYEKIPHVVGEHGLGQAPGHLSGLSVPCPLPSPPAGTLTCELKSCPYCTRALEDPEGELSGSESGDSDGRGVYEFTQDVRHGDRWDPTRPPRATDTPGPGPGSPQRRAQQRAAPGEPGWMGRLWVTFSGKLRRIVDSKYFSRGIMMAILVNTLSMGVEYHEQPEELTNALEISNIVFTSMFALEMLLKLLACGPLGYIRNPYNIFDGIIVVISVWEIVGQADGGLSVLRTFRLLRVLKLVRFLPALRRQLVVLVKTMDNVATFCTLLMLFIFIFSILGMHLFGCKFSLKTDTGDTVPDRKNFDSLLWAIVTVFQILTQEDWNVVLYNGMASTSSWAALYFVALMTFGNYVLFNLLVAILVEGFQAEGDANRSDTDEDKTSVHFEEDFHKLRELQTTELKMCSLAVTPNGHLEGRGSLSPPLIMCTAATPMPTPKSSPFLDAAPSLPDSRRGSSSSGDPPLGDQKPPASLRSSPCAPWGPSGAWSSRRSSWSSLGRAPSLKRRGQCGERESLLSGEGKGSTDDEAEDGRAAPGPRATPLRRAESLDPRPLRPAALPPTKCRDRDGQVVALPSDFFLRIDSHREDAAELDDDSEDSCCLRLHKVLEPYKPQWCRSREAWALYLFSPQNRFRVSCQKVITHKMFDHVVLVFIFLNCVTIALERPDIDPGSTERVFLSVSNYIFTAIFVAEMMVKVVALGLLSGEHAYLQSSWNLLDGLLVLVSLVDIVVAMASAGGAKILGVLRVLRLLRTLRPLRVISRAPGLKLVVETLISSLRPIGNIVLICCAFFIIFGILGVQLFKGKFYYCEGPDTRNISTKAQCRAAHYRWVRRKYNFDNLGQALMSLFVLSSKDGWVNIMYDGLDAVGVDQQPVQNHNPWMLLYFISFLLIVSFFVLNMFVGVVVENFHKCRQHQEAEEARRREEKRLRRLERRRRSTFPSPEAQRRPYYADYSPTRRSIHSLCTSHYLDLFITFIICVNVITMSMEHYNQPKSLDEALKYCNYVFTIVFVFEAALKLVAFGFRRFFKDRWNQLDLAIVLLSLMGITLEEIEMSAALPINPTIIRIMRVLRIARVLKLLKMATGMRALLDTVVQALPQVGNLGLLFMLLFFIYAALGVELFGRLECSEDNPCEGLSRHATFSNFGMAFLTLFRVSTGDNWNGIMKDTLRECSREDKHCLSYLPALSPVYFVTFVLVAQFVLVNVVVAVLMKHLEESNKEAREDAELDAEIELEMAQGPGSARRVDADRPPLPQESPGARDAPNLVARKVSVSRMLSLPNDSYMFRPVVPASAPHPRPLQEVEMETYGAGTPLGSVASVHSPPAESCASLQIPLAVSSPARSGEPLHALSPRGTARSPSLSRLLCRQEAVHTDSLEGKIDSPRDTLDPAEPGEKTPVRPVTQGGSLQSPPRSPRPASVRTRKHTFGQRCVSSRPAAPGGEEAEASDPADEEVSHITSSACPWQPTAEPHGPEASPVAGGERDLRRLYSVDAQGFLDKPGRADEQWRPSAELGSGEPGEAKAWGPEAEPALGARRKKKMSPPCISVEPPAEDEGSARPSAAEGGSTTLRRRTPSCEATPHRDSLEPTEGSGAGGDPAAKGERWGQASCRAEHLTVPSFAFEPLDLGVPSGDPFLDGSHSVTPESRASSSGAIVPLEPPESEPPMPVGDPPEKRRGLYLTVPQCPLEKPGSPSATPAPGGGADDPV
A number is an active result; – = inactive; · = no result shown. This is a sample that favours compounds with a hit; in the whole collection about 8.4% have one here. Rule as the data show it, unless noted: active = inhibition above about 30%; inactive = the rest.

SMILES | Ecoli tolC | PostGolgi ctrl | E coli WT exp | PostGolgi yeast | Cav32 inh
Cc1nc(-c2cccc(S(=O)(=O)N3CCC(C)CC3)c2)cs1 | · | 37.6 | – | – | –
COc1ccc(C)cc1S(=O)(=O)N1CCC(C)CC1 | – | 42 | – | – | –
Cn1cc(Cl)nc1C(O)c1ccccc1 (stereo not drawn) | – | · | · | · | ·
CCCCN(Cc1ccccc1)C(=O)c1cnc2n(c1=O)CCS2 | – | – | – | – | –
O=C(CNS(=O)(=O)c1ccc(Br)cc1)N1CCN(c2ccc(F)cc2)CC1 | · | · | · | · | -7.8
CN(CC(=O)NCc1ccc2c(c1)OCO2)S(=O)(=O)c1ccc(Br)s1 | – | – | – | – | ·
COc1ccc(NC(=S)NCCc2ccccc2)c(OC)c1 | · | – | – | – | –
COc1ccccc1NC(=O)N1CCC(c2nc3cc(C)c(C)cc3[nH]2)CC1 | · | · | · | · | –
CCCCCn1c(SCc2ccncc2)nc2cc(C(=O)NCc3ccco3)ccc2c1=O | – | 43 | – | – | -4.2
CC(C)(C)C(=O)O/N=C1/C(=O)N(c2ccccc2)c2ccccc21 | · | 40 | – | – | –
O=C(CSCC(=O)N1CCCCC1)Nc1nc(-c2ccccc2)c(-c2ccccc2)s1 | · | · | · | · | –
CN1C(=O)/C(=C2\SC(N)=NC2=O)c2ccccc21 | · | – | – | – | ·
O=[N+]([O-])c1ccc(N2N=C(c3ccco3)CC2c2ccccc2)cc1 (stereo not drawn) | · | 31 | – | – | -5
COc1ccc(CN(C(=O)CSc2nnc(-c3ccc(F)cc3)o2)c2ccc(F)cc2)cc1 | – | 38 | – | – | -6.5
CCCCCCSc1nnc(-c2cnn(-c3ccccc3)c2-n2cccc2)n1C | · | 61 | – | – | -8.9
Cc1ccc(-n2nnnc2SCc2nnc(-c3ccccc3Br)o2)cc1 | – | 56 | – | – | –
COc1ccccc1N1CCN(c2cc(=O)n(Cc3ccc(F)cc3)c(=O)[nH]2)CC1 | – | – | – | – | -6.1
COc1ccc(N(C)C(=O)c2ccc3nc(-c4ccccc4)c(-c4ccccc4)nc3c2)cc1 | · | – | – | – | -8.8
CCN1CCCC1CNC(=O)Cn1cccc1C(=O)c1ccccc1 (stereo not drawn) | – | – | – | – | –
CCc1cc2cccc(C)c2nc1SCC(=O)N1CCN(C(=O)c2ccco2)CC1 | – | 36 | – | – | ·
c1cncc(-c2noc(CC3CCCCC3)n2)c1 | · | – | – | – | –
COCCN(CCOC)S(=O)(=O)c1ccc(C(=O)Nc2nnc(C)o2)cc1 | – | – | – | – | –
C1CNCCNCCNCCN1 | – | · | · | · | ·
O=S(=O)(c1ccc(OCC(O)CN2CCN(c3ccccc3)CC2)cc1)N1CCOCC1 (stereo not drawn) | – | – | – | – | –
Cc1ccc(O)c(-c2cc(-c3cccc(F)c3)n[nH]2)c1 | · | 70 | – | – | –
SMILES | Ecoli tolC | PostGolgi ctrl | E coli WT exp | PostGolgi yeast | Cav32 inh
O=C(Nc1cccc(Cl)c1)N(CCCN1CCOCC1)Cc1ccccc1F | 68 | – | – | – | –
Cc1csc(CCc2nc(C)cs2)n1 | – | – | – | – | –
Cc1cc(NC(=O)CSc2nc3sc4c(c3c(=O)n2C)CCCC4)no1 | – | – | – | – | ·
Cc1nnc(SCCCOc2ccccc2)nc1C | · | · | · | · | –
COC(=O)C1CCC(C)(C(=O)Nc2ccccc2)C1(C)C (stereo not drawn) | – | – | – | – | –
N#Cc1nc(Cc2cccc3ccccc23)oc1NCCCn1ccnc1 | 61 | – | – | – | –
COc1ccc(/C(N)=N/OC(=O)c2cc(-c3ccccc3)nc3ccccc23)cc1 | · | – | – | – | –
COc1cccc(CNC(=O)C23CN(Cc4ccccc4)CC2C(c2ccc([N+](=O)[O-])cc2)=NO3)c1 (stereo not drawn) | · | 33 | – | – | –
CC1CCN(S(=O)(=O)c2ccc3ccccc3c2)CC1 | · | 33.6 | – | – | –
O=C(Nc1ccc(Cn2cccn2)cc1)c1ccc(COc2ccc(Br)cc2)cc1 | · | – | – | – | –
CCOc1ccc2nc(SC(C)C(N)=O)[nH]c2c1 (stereo not drawn) | – | – | – | – | –
Cn1c(C(=O)N2CCN(C(=O)c3ccco3)CC2)cc2c(=O)n(C)c3ccccc3c21 | – | 35 | – | – | –
COc1cccc(CNC(=O)C2CCN(Cc3cnn(-c4ccccc4)c3-n3cccc3)CC2)c1 | – | – | – | – | -4.6
O=C(COC(=O)CCC(=O)c1cccs1)Nc1ccc(S(=O)(=O)N2CCOCC2)cc1 | – | 41 | – | – | –
